Experimental data as given in ChEMBL document CHEMBL4229344 (Eur J Med Chem, 2018).
pIC50: −log10 of the molar value.

Assays:
[1] = target: Tyrosine-protein kinase ABL2 (Homo sapiens) (UniProt P42684); experiment: Binding affinity to wild-type human ABL2 (A248 to G542 residues) expressed in bacterial expression system assessed as residual binding level at 1 uM by Kinomescan method relative to control
In short: (§1)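 KINOMEscan competition binding against 468 purified kinases/mutants, test compound at 1 µM; residual binding relative to control.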

[2] = target: Microtubule-associated serine/threonine-protein kinase 1 (Homo sapiens) (UniProt Q9Y2H9); experiment: Binding affinity to wild-type human partial length MAST1 (S346 to V730 residues) expressed in mammalian expression system assessed as residual binding level at 1 uM by Kinomescan method relative to control
[3] = target: Calcium/calmodulin-dependent protein kinase type IV (Homo sapiens) (UniProt Q16566); experiment: Binding affinity to wild-type human partial length CAMK4 (A22 to A322 residues) expressed in bacterial expression system assessed as residual binding level at 1 uM by Kinomescan method relative to control
[4] = MRT (0 to t) in Sprague-Dawley rat at 1 mg/kg, iv; assay type: ADME, organism-based; conditions: in vivo
[5] = target: Mitogen-activated protein kinase kinase kinase 15 (Homo sapiens) (UniProt Q6ZN16); experiment: Binding affinity to wild-type human partial length MAP3K15 (T625 to L932 residues) expressed in mammalian expression system assessed as residual binding level at 1 uM by Kinomescan method relative to control
[6] = target: Protein-tyrosine kinase 6 (Homo sapiens) (UniProt Q13882); experiment: Binding affinity to wild-type human partial length BRK (L166 to T451 residues) expressed in bacterial expression system assessed as residual binding level at 1 uM by Kinomescan method relative to control
In short: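 Single-concentration KINOMEscan (DiscoverX) binding screen at 1 μM against a panel of 468 purified kinases and mutants. The read-out is binding relative to control.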

[7] = target: Phosphatidylinositol 4-phosphate 3-kinase C2 domain-containing subunit beta (Homo sapiens) (UniProt O00750); experiment: Binding affinity to wild-type human partial length PIK3C2B (M1 to L1634 residues) expressed in mammalian expression system assessed as residual binding level at 1 uM by Kinomescan method relative to control
[8] = target: Ribosomal protein S6 kinase alpha-1 (Homo sapiens) (UniProt Q15418); experiment: Binding affinity to wild-type human partial length C-terminal RSK1 kinase domain 2 (P360 to L681 residues) expressed in bacterial expression system assessed as residual binding level at 1 uM by Kinomescan method relative to control
[9] = target: Serine/threonine-protein kinase PLK3 (Homo sapiens) (UniProt Q9H4B4); experiment: Binding affinity to wild-type human partial length PLK3 (A42 to L334 residues) expressed in mammalian expression system assessed as residual binding level at 1 uM by Kinomescan method relative to control
In short: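 KINOMEscan competition binding against a panel of 468 purified kinases/mutants, compound tested at 1 μM; readout is relative binding activity versus control.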

[10] = target: Platelet-derived growth factor receptor alpha (Homo sapiens, UniProt P16234); experiment: Inhibition of PDGFRalpha in human EOL-1 cells assessed as decrease in STAT5 phosphorylation at Y694 residue after 2 hrs in presence of PDGF-AA by Western blot analysis; assay type: cell-based
[11] = tested on: Epidermal growth factor receptor (Homo sapiens), P00533 [T790M]; experiment: Binding affinity to human partial length EGFR T790M mutant (R669 to G1022 residues) expressed in mammalian expression system assessed as residual binding level at 1 uM by Kinomescan method relative to control
In short: (§2)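 Kinome-wide single-concentration binding screen (KINOMEscan) at 1 μM against a panel of 468 purified kinases and mutants. Read-out is relative binding of each kinase compared with control. Selectivity across the panel was summarised as an S(10) score.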

[12] = target: Serine/threonine-protein kinase/endoribonuclease IRE1 (Homo sapiens) (UniProt O75460); experiment: Binding affinity to wild-type human partial length ERN1 (S551 to E852 residues) expressed in mammalian expression system assessed as residual binding level at 1 uM by Kinomescan method relative to control
[13] = target: Fibroblast growth factor receptor 1 (Homo sapiens) (UniProt P11362); experiment: Binding affinity to wild-type human partial length FGFR1 (P357 to V669 residues) expressed in bacterial expression system assessed as residual binding level at 1 uM by Kinomescan method relative to control
[14] = tested on: Tyrosine-protein kinase ABL1 (Homo sapiens), P00519 [Y253F]; experiment: Binding affinity to human phosphorylated ABL1 Y253F mutant (S229 to K512 residues) expressed in mammalian expression system assessed as residual binding level at 1 uM by Kinomescan method relative to control
In short: (§3)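 Single-concentration (1 μM) competition-binding screen run by KINOMEscan against a panel of 468 purified kinases and mutants. The read-out is the relative binding activity of the test compound to each kinase.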

[15] = target: CDK4/Cyclin D3 (Homo sapiens) (UniProt P11802+P30281); experiment: Binding affinity to wild-type human full length CDK4/cyclinD3 (M1 to E303 residues) expressed in mammalian expression system assessed as residual binding level at 1 uM by Kinomescan method relative to control; in short: as §3
[16] = target: G protein-coupled receptor kinase 4 (Homo sapiens) (UniProt P32298); experiment: Binding affinity to wild-type human full length GRK4 (M1 to C578 residues) expressed in bacterial expression system assessed as residual binding level at 1 uM by Kinomescan method relative to control; in short: as §3
[17] = tested on: Epidermal growth factor receptor (Homo sapiens), P00533 [UNDEFINED MUTATION]; experiment: Binding affinity to human partial length EGFR L747-E749del/A750P mutant expressed in bacterial expression system assessed as residual binding level at 1 uM by Kinomescan method relative to control; in short: as §2
[18] = target: Dual specificity tyrosine-phosphorylation-regulated kinase 1B (Homo sapiens) (UniProt Q9Y463); experiment: Binding affinity to wild-type human full length DYRK1B (M1 to S629 residues) expressed in bacterial expression system assessed as residual binding level at 1 uM by Kinomescan method relative to control; in short: as §1
[19] = target: Tyrosine-protein kinase ABL1 (Homo sapiens, UniProt P00519); experiment: Inhibition of ABL1 (unknown origin) using poly(4:1 Glu,Tyr) peptide as substrate preincubated for 1 hr followed by addition of ATP and measured after 30 mins by ADP-Glo bioluminescence assay
[20] = target: LIM domain kinase 1 (Homo sapiens) (UniProt P53667); experiment: Binding affinity to wild-type human full length LIMK1 (M1 to D647 residues) expressed in bacterial expression system assessed as residual binding level at 1 uM by Kinomescan method relative to control; in short: as §3
[21] = target: Calcium/calmodulin-dependent protein kinase kinase 2 (Homo sapiens) (UniProt Q96RR4); experiment: Binding affinity to wild-type human partial length CAMKK2 (D65 to V471 residues) expressed in bacterial expression system assessed as residual binding level at 1 uM by Kinomescan method relative to control
In short: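 Kinome-wide competition binding screen against a panel of 468 purified kinases/mutants, with the test compound at a single concentration of 1 μM. Read-out is the relative binding activity of each kinase in the presence of compound.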

G protein-coupled receptor kinase 4 (Homo sapiens), sequence (P32298 whole entry, looked up, the tested form may be a part): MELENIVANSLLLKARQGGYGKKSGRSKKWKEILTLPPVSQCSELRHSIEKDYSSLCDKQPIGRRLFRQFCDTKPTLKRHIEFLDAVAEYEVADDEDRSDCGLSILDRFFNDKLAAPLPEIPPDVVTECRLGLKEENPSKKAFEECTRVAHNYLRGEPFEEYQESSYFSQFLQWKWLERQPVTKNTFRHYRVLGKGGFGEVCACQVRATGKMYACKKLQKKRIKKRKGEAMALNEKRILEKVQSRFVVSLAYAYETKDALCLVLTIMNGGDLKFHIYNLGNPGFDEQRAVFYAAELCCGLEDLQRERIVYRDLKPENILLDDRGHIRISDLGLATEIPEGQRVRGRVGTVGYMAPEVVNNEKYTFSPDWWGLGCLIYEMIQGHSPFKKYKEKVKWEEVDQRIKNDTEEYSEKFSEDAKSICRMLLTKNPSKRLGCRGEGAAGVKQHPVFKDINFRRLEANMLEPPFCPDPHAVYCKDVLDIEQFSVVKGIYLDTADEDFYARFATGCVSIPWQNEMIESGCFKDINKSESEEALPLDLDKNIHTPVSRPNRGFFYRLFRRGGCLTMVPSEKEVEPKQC
Microtubule-associated serine/threonine-protein kinase 1 (Homo sapiens), sequence (Q9Y2H9 whole entry, looked up, the tested form may be a part): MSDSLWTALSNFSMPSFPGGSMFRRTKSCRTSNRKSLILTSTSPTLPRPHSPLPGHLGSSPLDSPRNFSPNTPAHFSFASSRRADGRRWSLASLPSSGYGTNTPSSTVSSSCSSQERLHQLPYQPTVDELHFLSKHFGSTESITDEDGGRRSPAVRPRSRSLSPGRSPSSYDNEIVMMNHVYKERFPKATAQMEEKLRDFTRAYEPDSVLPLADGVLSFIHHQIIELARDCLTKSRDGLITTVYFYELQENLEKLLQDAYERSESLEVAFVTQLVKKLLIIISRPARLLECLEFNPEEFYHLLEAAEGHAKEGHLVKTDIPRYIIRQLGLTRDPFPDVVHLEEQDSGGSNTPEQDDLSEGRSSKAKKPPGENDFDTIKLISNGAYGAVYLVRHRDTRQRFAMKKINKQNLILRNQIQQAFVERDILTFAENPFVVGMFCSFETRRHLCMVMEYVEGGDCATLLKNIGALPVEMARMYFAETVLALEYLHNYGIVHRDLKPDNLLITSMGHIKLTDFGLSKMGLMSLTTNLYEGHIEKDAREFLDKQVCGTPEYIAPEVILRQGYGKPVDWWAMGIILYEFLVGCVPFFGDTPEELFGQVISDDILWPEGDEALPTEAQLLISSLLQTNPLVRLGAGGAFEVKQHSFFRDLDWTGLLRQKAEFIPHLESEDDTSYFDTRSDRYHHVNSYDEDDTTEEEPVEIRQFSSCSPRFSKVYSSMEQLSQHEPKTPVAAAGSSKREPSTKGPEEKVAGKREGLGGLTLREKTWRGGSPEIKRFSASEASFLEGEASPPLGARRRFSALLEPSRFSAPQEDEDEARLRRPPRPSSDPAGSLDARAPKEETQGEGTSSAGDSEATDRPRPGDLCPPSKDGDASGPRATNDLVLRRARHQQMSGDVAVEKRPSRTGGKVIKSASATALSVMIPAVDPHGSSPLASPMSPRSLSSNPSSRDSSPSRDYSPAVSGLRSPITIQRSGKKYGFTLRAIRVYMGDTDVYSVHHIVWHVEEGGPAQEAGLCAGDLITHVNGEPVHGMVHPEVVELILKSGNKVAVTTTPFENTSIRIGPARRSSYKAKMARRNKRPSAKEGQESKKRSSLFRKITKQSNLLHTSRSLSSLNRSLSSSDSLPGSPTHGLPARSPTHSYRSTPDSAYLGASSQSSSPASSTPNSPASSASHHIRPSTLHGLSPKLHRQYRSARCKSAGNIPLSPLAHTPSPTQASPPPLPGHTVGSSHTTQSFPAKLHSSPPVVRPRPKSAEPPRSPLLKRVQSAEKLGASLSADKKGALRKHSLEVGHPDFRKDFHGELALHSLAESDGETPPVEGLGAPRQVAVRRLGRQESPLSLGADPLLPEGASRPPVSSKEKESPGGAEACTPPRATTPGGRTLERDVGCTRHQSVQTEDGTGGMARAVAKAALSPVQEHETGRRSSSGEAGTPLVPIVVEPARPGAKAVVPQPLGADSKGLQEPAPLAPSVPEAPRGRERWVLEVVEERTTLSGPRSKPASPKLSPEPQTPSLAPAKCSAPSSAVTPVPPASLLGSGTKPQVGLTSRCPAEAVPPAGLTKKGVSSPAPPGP
Dual specificity tyrosine-phosphorylation-regulated kinase 1B (Homo sapiens), sequence (Q9Y463 whole entry, looked up, the tested form may be a part): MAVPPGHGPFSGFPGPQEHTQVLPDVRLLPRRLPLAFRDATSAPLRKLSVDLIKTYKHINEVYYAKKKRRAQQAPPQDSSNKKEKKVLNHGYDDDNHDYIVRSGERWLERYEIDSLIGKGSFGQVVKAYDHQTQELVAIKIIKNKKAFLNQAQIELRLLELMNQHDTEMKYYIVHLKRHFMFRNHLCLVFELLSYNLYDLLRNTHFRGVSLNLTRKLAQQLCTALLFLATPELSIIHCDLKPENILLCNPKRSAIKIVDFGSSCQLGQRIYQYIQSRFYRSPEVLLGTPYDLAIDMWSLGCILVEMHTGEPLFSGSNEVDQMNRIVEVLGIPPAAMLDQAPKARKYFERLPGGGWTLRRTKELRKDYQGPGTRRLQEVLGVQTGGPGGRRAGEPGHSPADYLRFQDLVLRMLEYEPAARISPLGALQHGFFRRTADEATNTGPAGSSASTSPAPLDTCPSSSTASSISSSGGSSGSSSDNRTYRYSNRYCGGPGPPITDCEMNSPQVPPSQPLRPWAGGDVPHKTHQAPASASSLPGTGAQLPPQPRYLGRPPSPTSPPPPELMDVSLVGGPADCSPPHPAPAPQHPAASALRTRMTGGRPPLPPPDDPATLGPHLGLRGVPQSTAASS
Protein-tyrosine kinase 6 (Homo sapiens), sequence (Q13882 whole entry, looked up, the tested form may be a part): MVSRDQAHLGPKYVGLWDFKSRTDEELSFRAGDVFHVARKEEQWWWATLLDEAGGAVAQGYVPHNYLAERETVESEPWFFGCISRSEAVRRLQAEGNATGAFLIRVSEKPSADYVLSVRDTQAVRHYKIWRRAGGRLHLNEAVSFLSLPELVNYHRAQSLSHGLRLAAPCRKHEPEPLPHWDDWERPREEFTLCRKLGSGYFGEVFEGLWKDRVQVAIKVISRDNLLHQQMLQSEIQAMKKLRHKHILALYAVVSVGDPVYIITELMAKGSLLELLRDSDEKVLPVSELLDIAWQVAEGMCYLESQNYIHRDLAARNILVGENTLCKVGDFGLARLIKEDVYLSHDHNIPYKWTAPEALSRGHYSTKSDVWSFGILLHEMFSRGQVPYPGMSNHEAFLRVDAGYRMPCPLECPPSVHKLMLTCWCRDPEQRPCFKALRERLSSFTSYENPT
Calcium/calmodulin-dependent protein kinase type IV (Homo sapiens), sequence (Q16566 whole entry, the tested form may be a part): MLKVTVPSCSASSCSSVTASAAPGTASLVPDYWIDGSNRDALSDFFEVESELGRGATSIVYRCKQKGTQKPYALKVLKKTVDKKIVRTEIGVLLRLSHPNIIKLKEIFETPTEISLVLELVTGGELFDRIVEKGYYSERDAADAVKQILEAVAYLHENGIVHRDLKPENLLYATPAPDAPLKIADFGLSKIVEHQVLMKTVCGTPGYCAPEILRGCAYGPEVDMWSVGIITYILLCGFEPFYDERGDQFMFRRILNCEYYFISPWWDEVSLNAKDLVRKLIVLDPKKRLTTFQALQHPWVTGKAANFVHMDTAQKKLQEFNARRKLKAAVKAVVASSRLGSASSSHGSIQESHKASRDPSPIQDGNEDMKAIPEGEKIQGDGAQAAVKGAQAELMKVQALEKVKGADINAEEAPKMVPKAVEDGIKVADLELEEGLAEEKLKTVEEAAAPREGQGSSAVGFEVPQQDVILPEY
Tyrosine-protein kinase ABL2 (Homo sapiens), sequence (P42684 whole entry, the tested form may be a part): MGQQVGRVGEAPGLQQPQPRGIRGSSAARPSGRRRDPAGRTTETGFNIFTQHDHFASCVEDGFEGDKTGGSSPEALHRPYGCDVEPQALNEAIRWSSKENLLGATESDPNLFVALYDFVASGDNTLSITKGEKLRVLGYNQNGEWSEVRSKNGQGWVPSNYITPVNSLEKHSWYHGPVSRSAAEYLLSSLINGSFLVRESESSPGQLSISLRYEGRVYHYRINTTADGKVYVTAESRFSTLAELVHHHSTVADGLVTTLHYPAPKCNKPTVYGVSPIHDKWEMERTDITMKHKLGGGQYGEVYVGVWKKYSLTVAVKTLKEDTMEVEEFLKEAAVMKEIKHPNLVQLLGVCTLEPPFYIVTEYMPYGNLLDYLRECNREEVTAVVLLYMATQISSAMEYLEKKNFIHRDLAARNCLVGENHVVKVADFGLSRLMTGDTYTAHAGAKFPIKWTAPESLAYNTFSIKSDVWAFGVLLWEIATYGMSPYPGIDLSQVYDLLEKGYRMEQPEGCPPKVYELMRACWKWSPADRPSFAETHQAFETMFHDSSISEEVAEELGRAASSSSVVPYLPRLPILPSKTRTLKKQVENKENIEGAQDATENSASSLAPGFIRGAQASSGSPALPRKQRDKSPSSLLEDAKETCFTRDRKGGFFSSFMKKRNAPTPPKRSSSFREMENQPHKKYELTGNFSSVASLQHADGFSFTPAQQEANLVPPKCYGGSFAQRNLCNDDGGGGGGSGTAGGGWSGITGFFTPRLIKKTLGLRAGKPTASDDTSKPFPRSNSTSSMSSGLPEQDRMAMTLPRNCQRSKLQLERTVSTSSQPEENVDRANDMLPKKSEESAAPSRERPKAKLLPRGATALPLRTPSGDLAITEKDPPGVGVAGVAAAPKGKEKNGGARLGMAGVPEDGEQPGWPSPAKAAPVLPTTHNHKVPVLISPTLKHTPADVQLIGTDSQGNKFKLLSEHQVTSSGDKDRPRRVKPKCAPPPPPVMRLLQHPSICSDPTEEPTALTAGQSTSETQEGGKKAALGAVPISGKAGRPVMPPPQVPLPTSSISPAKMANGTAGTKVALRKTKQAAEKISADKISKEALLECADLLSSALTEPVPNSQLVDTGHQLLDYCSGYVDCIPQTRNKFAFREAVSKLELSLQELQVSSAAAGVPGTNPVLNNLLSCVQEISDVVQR

Cc1ccc(NC(=O)c2ccc(CN(CCN(C)C)C(=O)c3cccnc3)cc2)cc1Nc1nccc(-c2cccnc2)n1
Activity [1]: 69% | Activity [2]: 100% | Activity [3]: 98% | MRT last [4]: 53.5 min | Activity [5]: 100% | Activity [6]: 81% | Activity [7]: 97% | Activity [8]: 100% | Activity [9]: 79% | inhibition [10]: Dose-dependent effect | Activity [11]: 100% | Activity [12]: 96% | Activity [13]: 98% | Activity [14]: 90% | Activity [15]: 100% | Activity [16]: 88% | Activity [17]: 77% | Activity [18]: 51% | pIC50 [19]: < 5.00 | Activity [20]: 100% | Activity [21]: 91%
